Screening results as filed in PubChem.
Rows were chosen to be rich in hits. Some 2.9% of all compounds tested hit in one or more screens of this group.
IMP-1 inhibitor: IMP-1 metallo-beta-lactamase inhibitors, primary screen, biochemical, epi-absorbance readout, Pseudomonas aeruginosa enzyme | metallo-beta-lactamase IMP-1 (Pseudomonas aeruginosa) | purified IMP-1, nitrocefin hydrolysis, epi-absorbance fluorescence | inhibition, % at 5.6 µM | 0.45% of 290,000 active;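 active = inhibition above the mean plus 3 SD of all compounds in the same screening run, cut at about 4.5% in these data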;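 note: 0% = IMP-1 with DMSO and 100% = DMSO wells lacking enzyme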
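System: Purified IMP-1 | Read-out basis: Percent enzyme inhibition | Controls: IMP-1 with DMSO as 0%, enzyme-free DMSO as 100% | Replicates: One well per compound | Doses: 5.6 µM nominal single concentration | Detection: Epi-absorbance fluorescence, 480 nm excitation, 530 nm emission | Incubation: 25 °C, 15 min preincubation, 25 min reaction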
VIM-2 inhibitor: VIM-2 metallo-beta-lactamase inhibitors, primary screen, biochemical, epi-absorbance readout, Pseudomonas aeruginosa enzyme | purified VIM-2, nitrocefin hydrolysis, epi-absorbance fluorescence | inhibition, % at 5.6 µM | 0.89% of 290,000 active;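 active = inhibition above the mean of all tested compounds plus 3 SD, cutoff set per screening run, cut at about 7.5% in these data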;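 note: red hydrolysis product quenches plate fluorescence so inhibitors raise well fluorescence; 0% = enzyme with DMSO and 100% = DMSO without enzyme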
NLRP3 yeast inh: NALP3 inflammasome inhibitors in reconstituted yeast, primary screen, luminescence, uHTS; Yeast reconstituted NLRP3/ASC/caspase-1, beta-gal luminescence, 24 h; inhibition, % at 10 µM; 0.39% of 330,000 active; AID 2825, 2010;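 active = inhibition of 50% or more; inactive = inhibition below 50%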;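 note: plate controls were induced DMSO wells for no effect and uninduced yeast grown without galactose for full effect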
SUMO Mot1 rescue: yeast Mot1-301 growth rescue at high temperature, primary screen, SUMOylation pathway inhibitor project, S. cerevisiae, ATP luminescence, 38.5C. growth rescue, % at 18.8 µM. S. cerevisiae Mot1-301 growth rescue; percent above DMSO median, 100 means doubled. AID 2716, 2010. 1% of 320,000 active;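 active = every valid replicate shows activation above 250% relative to neutral control wells; inactive = the rest, any valid replicate at or below 250%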;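 note: OY570 slx delta 5 strain wells were the positive control but not used for scaling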
PolyA inhibitor: polyadenylation inhibitors in yeast reporter cells, primary screen, luminescence, S. cerevisiae. 0.02% of 300,000 active. activity score, % at 12 µM. AID 1875, 2009. S. cerevisiae SKY197-pL101 polyadenylation reporter, beta-gal luminescence; efflux-impaired pdr1/pdr3 knockout yeast; score 100 = 6 SD above DMSO;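 active = lowest replicate activity score at least 50, where 100 means six control SD above control mean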;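 note: yeast exposed to compound for 9 h at 30 °C; higher score means more reporter readthrough which indicates perturbed polyadenylation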
NALP1 inh: NALP1 inflammasome inhibitors in reconstituted yeast, colorimetric, S. cerevisiae, triplicate retest. S. cerevisiae NALP1/ASC/caspase-1 growth, X-gal OD620, 72 h. inhibition, % at 10 µM. 0.61% of 280,000 active. AID 2071, 2009; in the data active = inhibition mostly above about 24%, no sharp cut-off; inactive = mostly below about 32%
Numbers without * were called inactive; / = not tested or not shown; + = active, no number.

SMILES	IMP-1 inhibitor	VIM-2 inhibitor	NLRP3 yeast inh	SUMO Mot1 rescue	PolyA inhibitor	NALP1 inh
Fc1cc(F)c(C2SCCN2C(=S)Nc2cccc(C(F)(F)F)c2)c(F)c1 (stereo not drawn)	-3.5	-2.0	-0.9	-11.6	-13.6	37.1*
CN(C)c1cc(-c2ccc(Cl)c(Cl)c2)oc(=O)c1Cl	5.4*	-1.9	16.5	-3.0	-5.9	/
CCC(C)(C)c1ccc(OCCCC[n+]2cccc(C)c2)c(C(C)(C)CC)c1	-3.7	-2.8	/	/	-15.5	33.0*
COC(=O)c1ccc(NC(=O)CCN2CCN(Cc3ccccc3)CC2)cc1	0.6	0.1	8.3	98.8	-5.4	10.2
Cn1c(N)c(C(=O)COC(=O)c2cc(C(F)(F)F)nc3ccccc23)c(=O)n(Cc2ccccc2)c1=O	-1.7	-2.1	14.8	-3.7	/	31.4
CCC(=O)N1CC2(CC(c3cccc(NC(=O)CC(c4ccccc4)c4ccccc4)c3)=NO2)C[C@H]1C(N)=O (stereo partly drawn)	/	/	1.5	-9.0	17.6	/
COC(=O)c1c(C(=O)OC)c2cc(C)ccn2c1Cl	-3.7	8.1*	21.8	/	32.9	6.3
CCOc1ccc(S(=O)(=O)NCCC(=O)NCC(c2ccco2)N2CCCCC2)cc1 (stereo not drawn)	/	/	5.5	0.3	/	/
Cc1sc2ncnc(NCC(c3ccco3)N3CCCC3)c2c1C (stereo not drawn)	-0.6	10.6*	8.9	/	6.6	-7.3
O=C(O)c1cccc(-c2ccc(/C=N/n3cnnc3)o2)c1	-2.8	11.0*	13.5	-21.9	10.5	-18.1
O=C(NCc1ccccn1)c1cccc(S(=O)(=O)Nc2ccccc2Cl)c1	/	/	4.1	-6.9	/	/
O=C(Nc1nc2ccc(SC(F)F)cc2s1)c1ccc(NS(=O)(=O)c2ccc(F)c(F)c2)cc1	-2.5	0.5	6.9	622.4*	-4.9	33.5
COc1ccc(-c2nnn(CC(=O)NC3CCCc4ccccc43)n2)cc1OC (stereo not drawn)	1.7	-3.6	6.6	4.7	18.2	42.2*
C=CCn1c(SCC(C)=O)nc2sc3c(c2c1=O)CCC3	-1.2	6.2	14.9	13.6	-13.2	9.9
CCc1ccc(Cn2nnc(C(=O)Nc3ccc(OC)cc3OC)c2N)cc1	-0.4	-1.3	4.5	209.1	-29.0	44.7*
Oc1c(CN2CCOCC2)cc(COCc2ccccc2)c2cccnc12	-5.6	7.7*	/	-5.0	-44.3	9.6
O=C(NCC1CCN(Cc2ccccc2F)CC1)Nc1cc(F)ccc1F	1.6	2.7	7.1	-15.8	-1.9	30.0
CCC1Sc2ccccc2N(CC(=O)NCCC2=CCCCC2)C1=O (stereo not drawn)	0.7	-4.4	14.2	4.7	-4.2	42.6*
COCC1CCN(C(=O)C2CCC(=O)N(Cc3cccc(F)c3)C2)CC1 (stereo not drawn)	-2.1	-2.4	19.7	-14.3	16.2	1.0
O=c1c([N+](=O)[O-])c(N2CCCCC2)c2ccccc2n1-c1ccccc1	-4.5	-2.7	6.7	7.0	14.0	36.4*
O=C(COC(=O)CSCC(=O)N1CCCCC1)Nc1ccc(Cl)cc1	-0.2	-0.6	1.0	338.1*	7.7	13.2
CCOC(=O)c1ccc(N2C(=O)CC(Sc3nc(C)cc(C)n3)C2=O)cc1 (stereo not drawn)	-2.1	-0.7	18.0	-3.7	-5.3	9.6
O=C(c1ccco1)N1CCN(C(=O)c2ccc(CS(=O)c3ccc(Cl)cc3)o2)CC1 (stereo not drawn)	-1.3	-5.6	10.7	1.1	0.6	-22.5
CS(=O)(=O)N1CCN(C(=O)CCC2CCCC2)CC1	-1.7	-2.3	-4.5	332.4*	0.2	0.0
Cc1ccc(C2(c3ccccc3)NC(=O)N(CC(=O)N3CC(=O)Nc4ccccc43)C2=O)cc1C (stereo not drawn)	/	/	2.5	/	/	/
SMILES	IMP-1 inhibitor	VIM-2 inhibitor	NLRP3 yeast inh	SUMO Mot1 rescue	PolyA inhibitor	NALP1 inh
O=C(NNC(=O)c1ccc(-n2cncn2)c([N+](=O)[O-])c1)c1cccc(Cl)c1	/	/	1.3	-2.3	-2.0	/
CN(C)c1ccc(-c2ccc3c(=O)c4ccccc4n(C)c3c2)cn1	1.0	12.1*	18.0	62.3	7.6	4.3
CC(=O)Nc1ccc(NC(=O)C(C)Oc2ccc(C)nc2[N+](=O)[O-])cc1 (stereo not drawn)	/	/	1.0	1.0	/	/
CCCCCCCCCS(=O)(=O)N/N=C/c1cccc([N+](=O)[O-])c1	0.0	-1.3	10.8	130.1	22.7	27.5
O=C(O)c1cccc(-c2ccc(/C=N/Nc3ccc([N+](=O)[O-])cc3)o2)c1	-0.1	0.4	29.0	310.7*	-17.4	/
CCCCS(=O)(=O)N1CCCC(C(=O)NCCc2ccccc2)C1 (stereo not drawn)	0.9	-0.1	5.5	10.4	18.2	0.5
O=C(Nc1ccc(S(=O)(=O)NC2=NCCCCC2)cc1)c1ccc(Cl)cc1Cl	/	/	5.6	2.8	-14.5	/
Cc1ccc(S(=O)(=O)N(C)C)cc1NC(=O)COC(=O)CN1C(=O)c2ccccc2C1=O	/	/	16.0	52.6	/	/
COc1cccc2sc3ccc(NCc4ccc5c(c4)OCO5)cc3c(=O)c12	-2.0	9.2*	17.9	112.8	-13.3	-0.2
CC(C)NC(=O)CN(C(=O)CCC(=O)Nc1nccs1)c1ccc(C(C)C)cc1	-3.3	-2.6	2.6	-2.4	17.8	6.2
O=C1CS/C(=C\[N+](=O)[O-])N1c1ccccc1	4.6*	1.1	7.3	/	-11.6	2.7
COc1ccc(CCN(C)C(=O)c2ccc(C)c(S(=O)(=O)N3CCCCC3)c2)cc1OC	/	/	14.4	2.7	/	/
CCOC(=O)c1ccc(N2C(=O)C=CC2=O)cc1	-3.5	-2.9	19.7	89.8	-149.6	108.2*
Cc1cccc(NC(=O)CN(CC2CCCO2)C(=O)c2ccc(S(C)(=O)=O)cc2)c1C (stereo not drawn)	/	/	17.0	/	/	/
CCC(NC(=O)COc1cc2c(c3oc(=O)c(C)c(C)c13)CCC(C)(C)O2)C(=O)O (stereo not drawn)	-3.3	11.2*	-12.9	-8.3	0.9	5.4
Cc1ccc(/C=N/n2cc(-c3ccccc3)[nH]c2=S)s1	-4.4	-3.8	40.4	-12.4	1.2	24.9*
CCSC(=S)c1c(C)[nH]n(-c2ccccc2)c1=O	-1.9	-3.3	16.2	-0.9	5.5	10.9
CCN(C(=O)COC(=O)c1cc([N+](=O)[O-])ccc1N1CCOCC1)C1CCS(=O)(=O)C1 (stereo not drawn)	/	/	10.9	-3.8	15.1	/
Cc1nc(N(C)C)c2sc(=S)n(C)c2n1	-2.2	7.9*	-0.1	42.8	-26.4	2.1
Cc1ccc(-c2[nH]ncc2CN2CCN(C(=O)c3cccs3)CC2)cc1C	0.2	0.0	3.8	-12.2	26.1	20.4
O=C(CN1C(=O)NC2(CCCCCCC2)C1=O)Nc1ccc(Cl)cc1	/	/	7.6	6.7	/	/
